Experimental data as given in ChEMBL document CHEMBL1153836, “Effects of human immunodeficiency virus protease inhibitors on the intestinal absorption of tenofovir disoproxil fumarate in vitro” (Antimicrob Agents Chemother, 2007).
Each block holds one compound with its values, some of them ahead of it. Active and inactive are the calls of the source. No cut-off for these calls is given here.

How the values were obtained:
Caco-2 [1] = experiment: Increase in P-glycoprotein-mediated tenofovir disoproxil fumarate permeation from apical to basolateral side of human Caco-2 cells at 20 uM; type: cell-based
In short: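 Caco-2 monolayers were preincubated 30 min with 20 µM PI in transport buffer, then given fresh buffer with inhibitor plus TDF on the apical side. […] Duplicates; mean ± SD of three independent experiments.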

[2] = target: ATP-dependent translocase ABCB1 (Homo sapiens, UniProt P08183); experiment: Inhibition of human MDR1-dependent accumulation of calcein-AM expressed in MDCK2 cells; type: cell-based, MDCK-II; conditions: for Activity: human, mdck-ii
In short: (§1)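 Parental and MDR1-transfected MDCKII cells received calcein-AM together with PI (seven twofold dilutions from 50 µM, no serum proteins). Intracellular calcein fluorescence was read in a 96-well format. Percent increase in fluorescence was fitted to a hyperbolic curve for IC50. Duplicates; 3–10 independent assays.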

Homo sapiens [3] = experiment: Effect on tenofovir disoproxil fumarate metabolism in ritonavir booster drug treated healthy human assessed as change in plasma AUC of tenofovir at 1000 mg, po, BID co-administered with 300 mg once daily dose of tenofovir disoproxil fumarate; type: ADME, organism-based; conditions: in vivo
Homo sapiens [4] = experiment: Effect on tenofovir disoproxil fumarate metabolism in ritonavir booster drug treated healthy human assessed as change in plasma Cmax of tenofovir at 1000 mg, po, BID co-administered with 300 mg once daily dose of tenofovir disoproxil fumarate; type: ADME, organism-based; conditions: in vivo
Homo sapiens [5] = experiment: Effect on tenofovir disoproxil fumarate metabolism in ritonavir booster drug treated healthy human assessed as change in plasma Cmin of tenofovir at 1000 mg, po, BID co-administered with 300 mg once daily dose of tenofovir disoproxil fumarate; type: ADME, organism-based; conditions: in vivo
Homo sapiens [6] = organism: Homo sapiens; experiment: Inhibition of esterase mediated-hydrolysis of tenofovir disoproxil fumarate in human intestinal sub cellular fraction S9 at 2 uM after 30 mins
In short: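 Reactions were stopped at 30 and 60 min with 67% acetonitrile, and TDF was measured by LC/MS/MS. Degradation rate came from a single-exponential fit, expressed as percent inhibition versus DMSO. Duplicates; three to six independent experiments.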

[7] = target: T1, MDR1 (ABCB1, P-glycoprotein) (Homo sapiens, UniProt P08183); experiment: Inhibition of human MDR1-dependent accumulation of calcein-AM expressed in MDCK2 cells at 50 uM; type: cell-based, MDCK-II; parameters: activity at 50 µM: scale not given: the % may be the effect or the level left; conditions: MDCK2 cells expressing human MDR1, probe calcein-AM; in short: as §1
Homo sapiens [8] = experiment: Effect on tenofovir disoproxil fumarate metabolism in ritonavir booster drug treated healthy human assessed as change in plasma AUC of tenofovir at 300 mg, po, BID co-administered with 300 mg once daily dose of tenofovir disoproxil fumarate; type: ADME, organism-based; conditions: in vivo
Homo sapiens [9] = experiment: Effect on tenofovir disoproxil fumarate metabolism in ritonavir booster drug treated healthy human assessed as change in plasma Cmax of tenofovir at 300 mg, po, BID co-administered with 300 mg once daily dose of tenofovir disoproxil fumarate; type: ADME, organism-based; conditions: in vivo
Homo sapiens [10] = experiment: Effect on tenofovir disoproxil fumarate metabolism in ritonavir booster drug treated healthy human assessed as change in plasma Cmin of tenofovir at 300 mg, po, BID co-administered with 300 mg once daily dose of tenofovir disoproxil fumarate; type: ADME, organism-based; conditions: in vivo
Homo sapiens [11] = experiment: Effect on tenofovir disoproxil fumarate metabolism in ritonavir booster drug treated healthy human assessed as change in plasma Cmax of tenofovir at 500 mg, po, BID co-administered with 300 mg once daily dose of tenofovir disoproxil fumarate; type: ADME, organism-based; conditions: in vivo
Homo sapiens [12] = experiment: Effect on tenofovir disoproxil fumarate metabolism in ritonavir booster drug treated healthy human assessed as change in plasma Cmax of tenofovir at 750 mg, po, BID co-administered with 300 mg once daily dose of tenofovir disoproxil fumarate; type: ADME, organism-based; conditions: in vivo
Homo sapiens [13] = experiment: Effect on tenofovir disoproxil fumarate metabolism in ritonavir booster drug treated healthy human assessed as change in plasma Cmax of tenofovir at 800 mg, po, TID co-administered with 300 mg once daily dose of tenofovir disoproxil fumarate; type: ADME, organism-based; conditions: in vivo
Homo sapiens [14] = experiment: Effect on tenofovir disoproxil fumarate metabolism in ritonavir booster drug treated healthy human assessed as change in plasma Cmin of tenofovir at 1250 mg, po, BID co-administered with 300 mg once daily dose of tenofovir disoproxil fumarate; type: ADME, organism-based; conditions: in vivo
[15] = target: T1, MDR1 (ABCB1, P-glycoprotein); experiment: Inhibition of human MDR1-dependent accumulation of calcein-AM expressed in MDCK2 cells at 20 uM; type: cell-based, MDCK-II; conditions: MDCK2 cells expressing human MDR1, probe calcein-AM
Homo sapiens [16] = experiment: Effect on tenofovir disoproxil fumarate metabolism in ritonavir booster drug treated healthy human assessed as change in plasma AUC of tenofovir at 300 mg, po, QD co-administered with 300 mg once daily dose of tenofovir disoproxil fumarate; type: ADME, organism-based; conditions: in vivo
Homo sapiens [17] = experiment: Effect on tenofovir disoproxil fumarate metabolism in ritonavir booster drug treated healthy human assessed as change in plasma Cmax of tenofovir at 300 mg, po, QD co-administered with 300 mg once daily dose of tenofovir disoproxil fumarate; type: ADME, organism-based; conditions: in vivo
Homo sapiens [18] = experiment: Effect on tenofovir disoproxil fumarate metabolism in ritonavir booster drug treated healthy human assessed as change in plasma Cmin of tenofovir at 300 mg, po, QD co-administered with 300 mg once daily dose of tenofovir disoproxil fumarate; type: ADME, organism-based; conditions: in vivo
Homo sapiens [19] = experiment: Effect on tenofovir disoproxil fumarate metabolism in ritonavir booster drug treated healthy human assessed as change in plasma AUC of tenofovir at 1400 mg, po, BID co-administered with 300 mg once daily dose of tenofovir disoproxil fumarate; type: ADME, organism-based; conditions: in vivo
Homo sapiens [20] = experiment: Effect on tenofovir disoproxil fumarate metabolism in ritonavir booster drug treated healthy human assessed as change in plasma Cmax of tenofovir at 700 mg, po, BID co-administered with 300 mg once daily dose of tenofovir disoproxil fumarate; type: ADME, organism-based; conditions: in vivo
Homo sapiens [21] = experiment: Effect on tenofovir disoproxil fumarate metabolism in ritonavir booster drug treated healthy human assessed as change in plasma Cmax of tenofovir at 1400 mg, po, BID co-administered with 300 mg once daily dose of tenofovir disoproxil fumarate; type: ADME, organism-based; conditions: in vivo
Homo sapiens [22] = experiment: Effect on tenofovir disoproxil fumarate metabolism in ritonavir booster drug treated healthy human assessed as change in plasma Cmin of tenofovir at 1400 mg, po, BID co-administered with 300 mg once daily dose of tenofovir disoproxil fumarate; type: ADME, organism-based; conditions: in vivo
Caco-2 [23] = experiment: Increase in P-glycoprotein-mediated forward permeation of tenofovir disoproxil fumarate in human Caco-2 cells at 2 uM; type: cell-based
Homo sapiens [24] = experiment: Effect on tenofovir disoproxil fumarate metabolism in ritonavir booster drug treated HIV infected patient assessed as change in plasma AUC of tenofovir at 400 mg, po, BID co-administered with 300 mg once daily dose of tenofovir disoproxil fumarate; type: ADME, organism-based; conditions: in vivo
Homo sapiens [25] = experiment: Effect on tenofovir disoproxil fumarate metabolism in HIV infected patient assessed as change in plasma Cmax of tenofovir at 400 mg, po, BID co-administered with 300 mg once daily dose of tenofovir disoproxil fumarate; type: ADME, organism-based; conditions: in vivo
Homo sapiens [26] = experiment: Effect on tenofovir disoproxil fumarate metabolism in HIV infected patient assessed as change in plasma Cmin of tenofovir at 400 mg, po, BID co-administered with 300 mg once daily dose of tenofovir disoproxil fumarate; type: ADME, organism-based; conditions: in vivo
Caco-2 [27] = experiment: Ratio of permeability from basolateral to apical side over apical to basolateral side in human Caco-2 cells at 1 uM; type: ADME, cell-based; conditions: caco-2, 1 µM
In short: (§2)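 Confluent Caco-2 monolayers dosed with TDF (1–1,000 µM) on the apical or basolateral side at 37°C, 5% CO2. […] Efflux ratio = B-to-A Papp / A-to-B Papp. Two independent experiments in duplicate.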

Caco-2 [28] = experiment: Ratio of permeability from basolateral to apical side over apical to basolateral side in human Caco-2 cells at 1000 uM; type: ADME, cell-based; conditions: caco-2, 1000 µM; in short: as §2
Caco-2 [29] = experiment: Increase in P-glycoprotein-mediated forward permeation of tenofovir disoproxil fumarate in human Caco-2 cells at 10 uM; type: cell-based
Homo sapiens [30] = organism: Homo sapiens; experiment: Inhibition of esterase mediated-hydrolysis of tenofovir disoproxil fumarate in human intestinal sub cellular fraction S9 assessed as rate of tenofovir disoproxil fumarate degradation at 10 uM after 30 mins
In short: (§3)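 Human intestinal S9 at 1 mg/ml protein; TDF 2 µM incubated with or without inhibitor (10, 50 or 100 µM) at 37°C in duplicate. Reactions were stopped at 30 and 60 min with 67% acetonitrile, protein removed by centrifugation, and TDF measured by LC/MS/MS. The degradation rate came from a single-exponential-decay fit.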

Homo sapiens [31] = organism: Homo sapiens; experiment: Inhibition of esterase mediated-hydrolysis of tenofovir disoproxil fumarate in human intestinal sub cellular fraction S9 assessed as rate of tenofovir disoproxil fumarate degradation at 50 uM after 30 mins; in short: as §3
Homo sapiens [32] = organism: Homo sapiens; experiment: Inhibition of esterase mediated-hydrolysis of tenofovir disoproxil fumarate in human intestinal sub cellular fraction S9 assessed as rate of tenofovir disoproxil fumarate degradation at 100 uM after 30 mins; in short: as §3

ATP-dependent translocase ABCB1, sequence (P08183 whole entry): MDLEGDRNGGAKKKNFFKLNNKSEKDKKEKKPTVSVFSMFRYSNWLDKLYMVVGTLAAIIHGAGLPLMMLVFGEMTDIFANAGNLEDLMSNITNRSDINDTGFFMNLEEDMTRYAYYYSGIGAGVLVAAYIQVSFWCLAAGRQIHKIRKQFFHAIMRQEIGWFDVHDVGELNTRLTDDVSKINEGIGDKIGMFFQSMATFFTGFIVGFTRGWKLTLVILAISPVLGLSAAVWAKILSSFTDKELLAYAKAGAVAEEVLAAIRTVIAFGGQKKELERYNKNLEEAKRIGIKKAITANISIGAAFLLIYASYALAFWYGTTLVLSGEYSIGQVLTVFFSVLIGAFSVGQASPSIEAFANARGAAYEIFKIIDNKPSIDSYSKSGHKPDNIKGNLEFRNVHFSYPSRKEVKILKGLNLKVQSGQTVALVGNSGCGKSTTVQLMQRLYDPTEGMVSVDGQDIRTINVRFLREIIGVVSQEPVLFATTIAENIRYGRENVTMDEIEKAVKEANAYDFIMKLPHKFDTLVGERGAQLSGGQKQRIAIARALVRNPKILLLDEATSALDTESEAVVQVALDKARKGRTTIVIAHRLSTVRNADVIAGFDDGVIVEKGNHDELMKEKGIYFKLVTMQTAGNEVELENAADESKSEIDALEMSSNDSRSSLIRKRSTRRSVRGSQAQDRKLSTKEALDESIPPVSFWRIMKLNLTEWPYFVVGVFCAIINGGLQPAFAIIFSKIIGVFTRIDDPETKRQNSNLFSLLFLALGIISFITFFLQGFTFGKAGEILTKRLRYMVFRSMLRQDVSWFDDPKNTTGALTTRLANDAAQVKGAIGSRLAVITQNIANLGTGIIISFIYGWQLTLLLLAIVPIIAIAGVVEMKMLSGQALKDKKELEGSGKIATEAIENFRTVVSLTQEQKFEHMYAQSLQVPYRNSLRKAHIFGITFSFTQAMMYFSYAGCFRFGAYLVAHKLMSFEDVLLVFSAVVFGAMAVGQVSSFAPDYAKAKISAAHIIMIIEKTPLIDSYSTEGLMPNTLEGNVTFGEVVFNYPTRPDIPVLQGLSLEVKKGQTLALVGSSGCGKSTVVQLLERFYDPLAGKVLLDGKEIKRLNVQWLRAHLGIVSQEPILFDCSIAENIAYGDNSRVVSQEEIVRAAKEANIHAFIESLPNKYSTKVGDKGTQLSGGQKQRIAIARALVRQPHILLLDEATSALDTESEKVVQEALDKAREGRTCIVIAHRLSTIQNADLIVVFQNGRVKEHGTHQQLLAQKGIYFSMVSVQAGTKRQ
T1 sequence (P08183 whole entry): as above

SMILES: CC(C)(C)NC(=O)[C@@H]1C[C@@H]2CCCC[C@@H]2CN1C[C@@H](O)[C@H](Cc1ccccc1)NC(=O)[C@H](CC(N)=O)NC(=O)c1ccc2ccccc2n1
Activity (Caco-2 [1]): Active
Activity [2]: Dose-dependent effect
Activity (Homo sapiens [3]): 14%
Activity (Homo sapiens [4]): 15%
Activity (Homo sapiens [5]): 23%
Activity (Homo sapiens [6]): Active

SMILES: CC(C)CN(C[C@@H](O)[C@H](Cc1ccccc1)NC(=O)O[C@H]1CO[C@H]2OCC[C@H]21)S(=O)(=O)c1ccc(N)cc1
activity at 50 µM ([7]; read-out: Activity): 15%
IC50 [2]: > 100 µM
Activity (Homo sapiens [8]): 22%
Activity (Homo sapiens [9]): 24%
Activity (Homo sapiens [10]): 37%
inhibition (Homo sapiens [6]): < 40%

SMILES: Cc1c(O)cccc1C(=O)N[C@@H](CSc1ccccc1)[C@H](O)CN1C[C@H]2CCCC[C@H]2C[C@H]1C(=O)NC(C)(C)C
Activity [2]: Dose-dependent effect
Activity (Homo sapiens [14]): 9%
Activity (Homo sapiens [6]): Active
inhibition at 20 µM [15]: 50%

SMILES: COC(=O)N[C@H](C(=O)N[C@@H](Cc1ccccc1)[C@@H](O)CN(Cc1ccc(-c2ccccn2)cc1)NC(=O)[C@@H](NC(=O)OC)C(C)(C)C)C(C)(C)C [ATAZANAVIR]
Activity (Caco-2 [1]): Active
IC50 [2]: 67.8 µM
Activity [2]: Dose-dependent effect
Activity (Homo sapiens [16]): 37%
Activity (Homo sapiens [17]): 34%
Activity (Homo sapiens [18]): 29%
Activity (Homo sapiens [6]): Active

SMILES: Cc1nc(COc2ccc(C[C@H](NC(=O)O[C@H]3CO[C@H]4OCC[C@H]43)[C@H](O)CN(CC(C)C)S(=O)(=O)c3ccc4c(c3)OCO4)cc2)cs1 [BRECANAVIR]
IC50 [2]: 24.1 µM
Activity [2]: Dose-dependent effect
Activity (Homo sapiens [8]): 32%
Activity (Homo sapiens [9]): 24%
inhibition (Homo sapiens [6]): Active
inhibition at 20 µM [15]: 50%

SMILES: CC(C)CN(C[C@@H](OP(=O)(O)O)[C@H](Cc1ccccc1)NC(=O)O[C@H]1CCOC1)S(=O)(=O)c1ccc(N)cc1 [FOSAMPRENAVIR]
Activity (Homo sapiens [19]): -15%
Activity (Homo sapiens [20]): -18%
Activity (Homo sapiens [21]): -25%
Activity (Homo sapiens [22]): -12%

SMILES: CC(C)OC(=O)OCOP(=O)(CO[C@H](C)Cn1cnc2c(N)ncnc21)OCOC(=O)OC(C)C.O=C(O)/C=C/C(=O)O [TENOFOVIR DISOPROXIL FUMARATE]
Ratio (Caco-2 [27]): 25
Ratio (Caco-2 [28]): 2.6
fold change (FC) (Caco-2 [29]): 1.4
fold change (FC) (Caco-2 [23]): 2.5
Activity (Homo sapiens [30]): 0.021 min⁻¹
Activity (Homo sapiens [31]): 0.016 min⁻¹
Activity (Homo sapiens [32]): 0.012 min⁻¹

Second part, led by results:

inhibition at 50 µM [7]: ≤ 25%
Activity (Homo sapiens [6]): Active
SMILES: CC(C)CN(C[C@@H](O)[C@H](Cc1ccccc1)NC(=O)O[C@H]1CCOC1)S(=O)(=O)c1ccc(N)cc1

Activity (Homo sapiens [11]): -23%
Activity (Homo sapiens [12]): -38%
SMILES: CCC[C@@]1(CCc2ccccc2)CC(O)=C([C@H](CC)c2cccc(NS(=O)(=O)c3ccc(C(F)(F)F)cn3)c2)C(=O)O1

inhibition at 50 µM [7]: ≤ 25%
Activity (Homo sapiens [13]): 14%
inhibition (Homo sapiens [6]): < 40%
SMILES: CC(C)(C)NC(=O)[C@@H]1CN(Cc2cccnc2)CCN1C[C@@H](O)C[C@@H](Cc1ccccc1)C(=O)N[C@H]1c2ccccc2C[C@H]1O.O

Activity (Homo sapiens [6]): Active
SMILES: CC(C)c1nc(CN(C)C(=O)N[C@H](C(=O)N[C@@H](Cc2ccccc2)C[C@H](O)[C@H](Cc2ccccc2)NC(=O)OCc2cncs2)C(C)C)cs1
Activity (Caco-2 [1]): Active

Activity [2]: Dose-dependent effect
Activity (Homo sapiens [24]): 32%
Activity (Homo sapiens [25]): 15%
Activity (Homo sapiens [26]): 51%
Activity (Homo sapiens [6]): Active
inhibition at 20 µM [15]: 50%
SMILES: Cc1cccc(C)c1OCC(=O)N[C@@H](Cc1ccccc1)[C@@H](O)C[C@H](Cc1ccccc1)NC(=O)[C@H](C(C)C)N1CCCNC1=O [LOPINAVIR]
Activity (Caco-2 [1]): Active
Activity (Caco-2 [23]): 100%
